From PubChem
Rows were chosen to be rich in hits. Some 2.1% of all compounds tested hit in one or more screens of this group.
PDI inh = inhibitors of human protein disulfide isomerase | AID 588391 | PDI insulin aggregation turbidity, A650, 90 min | P07237 | actives 0.052% (n = 350,000) | inhibition, % at 10 µM;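 active = mean inhibition across replicates of 30% or more, whatever share of single replicates reach that level; inconclusive = mean inhibition below 30% while every single replicate reaches 30%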
MLL AF4-AF9 inh = blocks AF4 peptide binding to human AF9. P42568. AlphaScreen, biotin-AF4 peptide binding to FLAG-AF9. inhibition, % at 10 µM. actives 0.47% (n = 350,000). AID 651704;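 active = every replicate reaching a set inhibition limit, whatever the replicate mean, cut at about 25% in these data; inconclusive = mean inhibition reaches that limit but some replicates miss it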;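 also: 0% = plate neutral control median and 100% = total signal loss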
Target sequence (P42568 whole entry, looked up): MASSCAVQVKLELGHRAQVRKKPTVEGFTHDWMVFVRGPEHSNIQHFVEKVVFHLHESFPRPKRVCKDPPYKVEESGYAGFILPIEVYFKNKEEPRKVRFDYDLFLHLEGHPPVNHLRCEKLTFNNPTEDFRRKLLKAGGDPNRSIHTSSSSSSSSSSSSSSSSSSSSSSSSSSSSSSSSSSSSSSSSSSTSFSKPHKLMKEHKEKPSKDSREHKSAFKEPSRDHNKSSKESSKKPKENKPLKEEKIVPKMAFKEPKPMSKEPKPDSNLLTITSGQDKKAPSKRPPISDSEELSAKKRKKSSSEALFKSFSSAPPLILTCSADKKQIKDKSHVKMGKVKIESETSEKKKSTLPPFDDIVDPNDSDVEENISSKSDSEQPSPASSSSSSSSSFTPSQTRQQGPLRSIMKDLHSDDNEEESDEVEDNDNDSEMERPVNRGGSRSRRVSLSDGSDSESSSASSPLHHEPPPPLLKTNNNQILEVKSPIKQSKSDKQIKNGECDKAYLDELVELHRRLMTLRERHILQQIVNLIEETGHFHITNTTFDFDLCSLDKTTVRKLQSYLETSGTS
ARNT-TACC3 inh = disruptors of human ARNT/TACC3 interaction. Q9Y6A5. AlphaScreen His-ARNT PAS-B/GST-TACC3 binding, luminescence; TACC3 fragment carries E629A point mutation. inhibition, % at 9.99 µM. actives 0.66% (n = 390,000). AID 623870;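 active = mean inhibition of replicates at least 50% and at least half of replicates each reaching 50%; inconclusive = half or more replicates reach 50% but mean below 50%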;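 also: 0% = complete ARNT plus TACC3 wells and 100% = ARNT alone without TACC3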
FN deposit inh = fibronectin deposition inhibition; AH1F fibroblasts, Alexa488-fibronectin deposition fluorescence, overnight; actives 0.086% (n = 350,000); inhibition, % at 12.6 µM;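 active = mean inhibition across replicates of 30% or more, regardless of how many single replicates reach that level; inconclusive = mean under 30% yet at least half of replicates reach 30%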;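 also: positive control wells lacked labelled fibronectin entirely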
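material = AH1F fibroblast monolayer depositing Alexa488-labelled fibronectin into matrix | amount = 10000 AH1F cells/well | buffer or medium = DMEM plus 2% serum, read in PBS | incubation = 1 h cell adhesion before compound, then overnight fibronectin incubation | detection = fluorescence at 485 nm excitation, 525 nm emission | evaluation = percent inhibition as loss of matrix-bound fibronectin fluorescence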
FGF22 binding = shifts melting point of recombinant human FGF22; Q9HCT0; recombinant FGF22 thermal shift, SYPRO orange fluorescence; percent of sucrose octasulfate shift, DMSO zero; activity (Tm shift, normalised), % at 9.99 µM; actives 1.5% (n = 340,000); AID 651658;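 active = mean Tm shift, scaled 0 neutral to 100 positive control, at about 1.3% or above, every replicate too, limit read from the data; inconclusive = no clear call, values can overlap the other calls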
ERp5 block = blocks human ERp5 reductase activity on insulin; AID 651711; Q15084; ERp5 insulin aggregation, absorbance 650 nm, 90 min; inhibition, % at 9.99 µM; actives 0.05% (n = 350,000);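 active = mean replicate inhibition above about 25%, with every replicate also reaching it, limit read from the data, passing the limit was not always enough; inconclusive = only one of those two criteria met; inactive = neither criterion met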
* hit, by the source's call.

How did CC1CCCCN1S(=O)(=O)c1ccc(C(=O)Nc2nnc(C3CC3)o2)cc1 (stereo not given) do in these assays?
PDI inh: -13; MLL AF4-AF9 inh: 4; ARNT-TACC3 inh: 46*; FN deposit inh: -2; FGF22 binding: 0; ERp5 block: -1

How did CCN1C(=O)[C@@H]2[C@@H](c3ccc(-c4ccc(OC)cc4)cc3)N3CCC[C@@]3(C(=O)OC)[C@@H]2C1=O do in these assays?
PDI inh: 2; MLL AF4-AF9 inh: 14; ARNT-TACC3 inh: 7; FN deposit inh: 14; FGF22 binding: 44*; ERp5 block: -7

Results for CCO/C=C1\C(=O)N(c2ccccc2)C(=O)c2ccccc21 ?
PDI inh: 4; ARNT-TACC3 inh: 2

What do the screens show for `CCCC#Cc1ccc([C@@H]2[C@H]3CN(C(=O)Nc4ccccc4F)CC(=O)N3[C@H]2CO)cc1`?
MLL AF4-AF9 inh: 3; ERp5 block: -3

How did Cc1noc(C)c1NC(=O)Nc1ccc2c(c1)C(=O)N([C@H](C)CO)C[C@H](C)[C@@H](CN(C)C(=O)Nc1ccc(C(F)(F)F)cc1)OCCCC[C@@H](C)O2 do in these assays?
MLL AF4-AF9 inh: 0; ARNT-TACC3 inh: -7; FN deposit inh: 1; FGF22 binding: 0; ERp5 block: -5

Results for Cc1cc(=O)[nH]c(CN2CCOCC2)n1 ?
PDI inh: 9; MLL AF4-AF9 inh: -3; ARNT-TACC3 inh: -1; FGF22 binding: 43*; ERp5 block: 1

Results for O=C1C=CC(=O)c2c(O)c(N3CCN(CCO)CC3)c(Cl)c(O)c21 ?
PDI inh: 3; MLL AF4-AF9 inh: 14; ARNT-TACC3 inh: 31*; FN deposit inh: 10; FGF22 binding: 0; ERp5 block: 0

What do the screens show for `COc1ccc(N2CCN(c3ncnc4scc(-c5ccc(F)cc5)c34)CC2)cc1`?
PDI inh: 2; MLL AF4-AF9 inh: 16; ARNT-TACC3 inh: 9; FN deposit inh: -4; FGF22 binding: 0; ERp5 block: -2

Results for C/C=C/c1ccc2c(c1)O[C@H](CN(C)C(=O)Nc1cc(F)ccc1F)[C@@H](C)CN([C@H](C)CO)S2(=O)=O ?
MLL AF4-AF9 inh: 3; ARNT-TACC3 inh: -4; FGF22 binding: 0; ERp5 block: -1

Results for CC(=O)c1ccc2c(c1)C1C=CCC1C(C(=O)O)N2 (stereo not given) ?
PDI inh: 14; MLL AF4-AF9 inh: -12; ARNT-TACC3 inh: 18; FGF22 binding: 44*; ERp5 block: 1

How did O=C(c1cccc(F)c1)N1CCCCN2[C@H](C1)[C@H](c1ccc(-c3ccccc3)cc1)[C@@H]2CO do in these assays?
MLL AF4-AF9 inh: -4; ARNT-TACC3 inh: 0; FGF22 binding: -1; ERp5 block: 28*

How did C[C@H](CO)N1C[C@H](C)[C@@H](CN(C)Cc2ccc(Oc3ccccc3)cc2)Oc2ccc(N(C)C)cc2CC1=O do in these assays?
MLL AF4-AF9 inh: 72*; ARNT-TACC3 inh: 43; FN deposit inh: 1; FGF22 binding: -2; ERp5 block: -4

How did CC(=O)OC[C@H]1O[C@@H](Oc2cc(O)cc3oc(-c4ccc(O)cc4)cc(=O)c23)[C@H](O[C@@H]2O[C@@H](C)[C@H](O)[C@@H](O)[C@H]2O)[C@@H](O)[C@@H]1O do in these assays?
PDI inh: 39*; MLL AF4-AF9 inh: -2; ARNT-TACC3 inh: -7; FN deposit inh: 3; FGF22 binding: 0; ERp5 block: 2

How did C=CCc1c(C)nc(-c2ccccc2)nc1N/N=C/c1ccncc1 do in these assays?
PDI inh: 7; MLL AF4-AF9 inh: 5; ARNT-TACC3 inh: -4; FN deposit inh: 2; FGF22 binding: 43*; ERp5 block: -3

Results for CCN(Cc1ccccc1)C(=O)CSc1nncn1C ?
PDI inh: 2; MLL AF4-AF9 inh: 3; ARNT-TACC3 inh: -2; FN deposit inh: 7; FGF22 binding: 43*; ERp5 block: 2

Results for C/C(=N\NC(=O)C1COc2ccccc2O1)c1cc2ccccc2o1 (stereo not given) ?
PDI inh: -60; MLL AF4-AF9 inh: -1; FN deposit inh: -6; FGF22 binding: 44*; ERp5 block: 2

Results for COc1ccc(C(=O)NNC(=O)c2cccc3ccccc23)cc1 ?
PDI inh: -2; MLL AF4-AF9 inh: 1; ARNT-TACC3 inh: -7; FN deposit inh: -8; FGF22 binding: 44*; ERp5 block: 1

Results for O=C(O)C1=C[C@@H](c2ccc3c(c2)Cc2ccccc2-3)C[C@@H](OCc2ccc(CO)cc2)O1 ?
MLL AF4-AF9 inh: 0; ARNT-TACC3 inh: 11; FGF22 binding: 0; ERp5 block: -1

What do the screens show for `CC(C)NC(=O)Nc1ccc2c(c1)C(=O)N(C)[C@@H]1CC[C@H](CC(=O)NCC3CCCCC3)O[C@H]1CO2`?
MLL AF4-AF9 inh: 0; ARNT-TACC3 inh: 7; FN deposit inh: -15; FGF22 binding: 0; ERp5 block: -4

Results for CCOc1ccc(-n2c(=S)sc3c(=O)[nH]c(SCC(=O)NC4CCCCC4)nc32)cc1 ?
PDI inh: -6; MLL AF4-AF9 inh: 3; FN deposit inh: 1; FGF22 binding: 43; ERp5 block: 9

How did Cc1ccsc1/C=N/NC(=S)NCc1ccccc1 do in these assays?
PDI inh: -3; MLL AF4-AF9 inh: 9; ARNT-TACC3 inh: 6; FN deposit inh: -27; FGF22 binding: 0; ERp5 block: -1

What do the screens show for `COCC(=O)N1C[C@H](C)[C@@H](OC)CN(C)C(=O)c2cc(NC(=O)Nc3cccc(F)c3)ccc2OC[C@@H]1C`?
MLL AF4-AF9 inh: -2; FN deposit inh: 8; FGF22 binding: 0

Results for COc1ccc(/C=C/C(=O)NC(=S)NCC2CCCO2)cc1 (stereo not given) ?
PDI inh: 1; MLL AF4-AF9 inh: -15; ARNT-TACC3 inh: -26; FGF22 binding: 44*; ERp5 block: 2

How did O=C(O)C1CN(c2ncccc2[N+](=O)[O-])C1 do in these assays?
PDI inh: 0; MLL AF4-AF9 inh: -1; ARNT-TACC3 inh: -6; FN deposit inh: -3; FGF22 binding: 43*; ERp5 block: -1

Results for O=C1CSC(=S)N1/N=C/c1ccc(O)c(O)c1O ?
PDI inh: 6; ARNT-TACC3 inh: 98*

Results for COc1ccc(NC(=O)N(C)C[C@@H]2Oc3c(NS(=O)(=O)c4ccc(Cl)cc4)cccc3C(=O)N([C@@H](C)CO)C[C@@H]2C)cc1 ?
MLL AF4-AF9 inh: 2; ARNT-TACC3 inh: 5; FN deposit inh: 0; FGF22 binding: 0; ERp5 block: 1

What do the screens show for `CC1CCCC(C)N1C(=O)COC(=O)CCC(=O)c1ccc(F)cc1` (stereo not given)?
PDI inh: -3; MLL AF4-AF9 inh: -6; FN deposit inh: 9; FGF22 binding: 0; ERp5 block: -3

How did NC(=S)N=Nc1c(O)cc(O)c2[nH]c(=O)ccc12 do in these assays?
PDI inh: 4; MLL AF4-AF9 inh: 5; ARNT-TACC3 inh: 64*; FN deposit inh: -9; FGF22 binding: 0; ERp5 block: -10

How did COc1ccc(S(=O)(=O)N2CCCC2CNC(=O)C(=O)NCc2ccc3c(c2)OCO3)cc1 (stereo not given) do in these assays?
PDI inh: 0; MLL AF4-AF9 inh: 0; ARNT-TACC3 inh: 6; FN deposit inh: -3; FGF22 binding: 0; ERp5 block: 4

Results for CC(C)(C)N1CC(C(=O)Nc2ccc(S(N)(=O)=O)cc2)CC1=O (stereo not given) ?
PDI inh: -6; MLL AF4-AF9 inh: -1; ARNT-TACC3 inh: -2; FN deposit inh: 3; FGF22 binding: 0; ERp5 block: 2
